B1: tRNA (parent)
chain: GUUCCGUUGGCGUAAUGGUAACGCGUCUCCCUCCUAAGGAGAAGACUGCGGGUUCGAGUCCCGUACGGAACG

Fewer inactive variants are shown than the library holds. Some results are limits rather than exact numbers.

From the RNAGym collection of RNA variant scans (doi:10.1126/science.aae0568) come the findings set out here.

The data set covers variants of B1. The experiment in a line: yeast fitness relative to wild type (ratio to wild type); higher = fitter; tRNA-Arg(CCU), competitive growth, 37 C, YPD. Put shortly:
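Genotype frequency changes were the basis for Darwinian fitness relative to wild type. The frequencies came from 100-nucleotide paired-end sequencing of gene amplicons from the start population and each end population of pooled yeast strains with tRNA-Arg(CCU) gene variants at the native locus. Competition ran in YPD at 37°C for 24 hours in six replicates, genotypes needed ≥ 100 starting reads, and estimates < 0.5 were set to 0.5.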
Take U7C C24G A45G: the yeast fitness was ≤ 0.5.
U7C A15G G17A: the yeast fitness was ≤ 0.5.
As for U7C C27G C33G G44A, the figure is 0.75; as for U7C U13G C30U A65U, 0.619.
For U7C A21U the value was 0.769; for U7C A21C, 0.606; for U7C A14G C22G, ≤ 0.5.
For U7C A14U A65C the value was ≤ 0.5; for U7C A42U, 0.728.
For the variant U7C U8C U26G, the yeast fitness was ≤ 0.5.
Regarding U7C C22U A43U, the yeast fitness was ≤ 0.5.
Turning to U7C A65U, the yeast fitness turned out to be 0.849.
For U7C A15C A40G A57G the value was 0.649; for U7C U32C G58A A70C, ≤ 0.5.
As for U7C U26C G41C C46A, the figure is ≤ 0.5.
Regarding U7C U16G U28A, the yeast fitness was ≤ 0.5.
As for U7C U47C C62G, the figure is ≤ 0.5.
Regarding U7G A14G U64A, the yeast fitness was 0.527.
As for U7C G56A A65C, the figure is 0.598.
For U7C C11G C30G C33A A57C C61A the value was ≤ 0.5.
U7C U26C A36G A42G G48C A65C: the yeast fitness was ≤ 0.5.
In the case of U7C G50C A70G, the yeast fitness was ≤ 0.5.
For U7C G56U A65U G68C the value was ≤ 0.5; for U7C C33G A36G C49A G68C, ≤ 0.5.
As for U7C C33U G63A, the figure is 0.54.
For the variant U7C A42C U53A, the yeast fitness was ≤ 0.5.
As for U7C G9A G23C A45C, the figure is ≤ 0.5.
For U7C A21G C33G C60U the value was ≤ 0.5; for U7C G48A G68U A70C, 0.542.
For U7C A15U C49U C62U the value was 0.673; for U7C C62U A65U, 0.542.
For the variant U7C A21C C34U C49U A69U, the yeast fitness was ≤ 0.5.
As for U7G A14G, the figure is 0.911; as for U7G A14C, 0.532; as for U7C U53A, 0.655.
For U7C C27A G51C C60U A69C the value was ≤ 0.5; for U7A U47C A69C, 0.601; for U7C G10C C46U G63C, ≤ 0.5.
As for U7C U59A, the figure is 0.765; as for U7G A14U U53A, 0.554; as for U7G A15C A21C U28A G51A C60U C62U, 0.653.
Regarding U7C C11U A37C C60A, the yeast fitness is ≤ 0.5.
As for U7G A14G U35G A43G C55U U59A, the figure is ≤ 0.5.
As for U7C G63A, the figure is 0.856; as for U7C A37G A42C C49G C61U, 0.504; as for U7C C66U, 0.921.
For U7C G25A G41A A42C G50C A70G, the yeast fitness is 0.569.
For U7C C11U the value was 0.886; for U7C G44A, 0.807.
As for U7C G25C, the figure is 0.822; as for U7C G25A, 1.04; as for U7C U8A C24G U64C, ≤ 0.5.
For U7C C11U C22A C29G C33U the value was ≤ 0.5.
On to U7C A21U C22A, for which the yeast fitness is ≤ 0.5.
As for U7C C31G C34U A57U, the figure is ≤ 0.5; as for U7C C31U C46U, 0.532; as for U7C A57U U64C G67C, 0.501.
For U7A U53C the value was 0.604; for U7C U32C, 0.776; for U7C G48C A70C, 0.6.
As for U7C G10A C34A G63A, the figure is 0.555; as for U7C C11U G39C A45U, ≤ 0.5.
Take U7C G41A A42C G50C C66U: the yeast fitness amounted to 0.548.
As for U7A U64A, the figure is 0.837; as for U7C G12A G41A A42C G50C A70G, 0.53; as for U7C C55U, 0.847.
With U7C A36C C61G C66U A69U, the yeast fitness was ≤ 0.5.
Turning to U7C C61G C62U, the yeast fitness is ≤ 0.5.
U7G: the yeast fitness stood at 0.983.
As to U7C, the yeast fitness came out at 1.01.
As for U7C G9A A14C C33G G50C C60G U64A, the figure is 0.618.
For U7C G41A A42C G50C C55A the value was ≤ 0.5; for U7C C22U C49U C55A, ≤ 0.5; for U7C C29G G39A, ≤ 0.5.
As for U7C A20G C31U A43G U59A, the figure is ≤ 0.5; as for U7C C11G C24U G48A A57G C66U A70C, ≤ 0.5; as for U7C A70G, 0.879.
Consider U7C A45U U54C, for which the yeast fitness stood at 0.557.
For U7G A14U U19A C22U C60G the value was ≤ 0.5; for U7C G39C C46U C49U G56A G68C, ≤ 0.5; for U7C G10A G41C U64G A65C, ≤ 0.5.
Regarding U7C G10C C49U A65G, the yeast fitness is ≤ 0.5.
As for U7C G9C G41A, the figure is ≤ 0.5; as for U7C U16A C31U A43C, 0.722; as for U7C G51A, 0.856.
U7C G51C: the yeast fitness came to 0.6.
As for U7C U8G C27A A69U, the figure is ≤ 0.5; as for U7C A65U A69U, 0.801; as for U7C G10A C24G C62A, ≤ 0.5.
For U7C U28C the value was 0.879.
As for U7C U28A, the figure is 0.845; as for U7C C34G A45G C60U A69U, ≤ 0.5; as for U7C C24A C55A C62U A65C, ≤ 0.5.
For the variant U7C A43U, the yeast fitness amounted to 0.949.
As for U7C A43C, the figure is 0.88; as for U7C A43G, 0.841; as for U7C G10A C29U C30G C34A, ≤ 0.5.
For U7C G12C A20C the value was 0.632; for U7C C30G U32C A40C C62U G67A, ≤ 0.5.
For U7C G9C the value was 0.729; for U7C C27G A69U, 0.632; for U7A U47C, 0.785.
U7C G12A U13C U26C: the yeast fitness is 0.565.
In the case of U7C G58A, the yeast fitness came to 1.06.
For U7C G58C, the yeast fitness is 0.781.
As for U7C A20C C34A G63C, the figure is ≤ 0.5; as for U7C G68U, 0.674; as for U7C C31U A57U, 0.539.
As for U7C C30A A42C C60U A69G, the figure is ≤ 0.5.
As for U7C G39C U47A G58A G63A, the figure is ≤ 0.5; as for U7C U26G A36C G50C, 0.781.
Consider U7G A14G C22U G38A, for which the yeast fitness is 0.534.
Consider U7C U28A G48C A69U A70U, for which the yeast fitness is ≤ 0.5.
For U7C C24U A70G, the yeast fitness amounted to 0.666.
As for U7C A20G U32G, the figure is ≤ 0.5.
For U7C C27U A45C the value was 0.609; for U7C C30U G39C U54C U64C, ≤ 0.5.
Turning to U7C A14G G17A A69U A70U, the yeast fitness turned out to be 0.594.
For U7C C11G G18A G44U A65C the value was ≤ 0.5; for U7C G25A U59C A69C, ≤ 0.5; for U7C A43C A57G U59C A70G, ≤ 0.5.
For U7C C31U A70U the value was 0.658; for U7C A21U C55A, 0.586; for U7C C61U A70G, 0.712.
For U7C U16A C24G G41C the value was ≤ 0.5; for U7C A36C A57U C61A C66A, ≤ 0.5; for U7C A36C A57U C61A C66G, 0.537.
Consider U7C C46U A69U, for which the yeast fitness turned out to be 0.842.
For U7C A40U A42U U54A U64G the value was ≤ 0.5; for U7G A14U U19A C22U, ≤ 0.5.
As for U7C A43G A65C, the figure is 0.591; as for U7C G17A C22U, 0.651.
For U7C C46G G50A C62G U64C the value was 0.695.
As to U7C U47C U64G G68C, the yeast fitness was ≤ 0.5.
For U7C U16A G41C U54C C66U the value was ≤ 0.5.
As for U7C C62G A69U, the figure is 0.565; as for U7C A36G A45U, 0.569; as for U7C C27U A45U G48A C66U, ≤ 0.5.
For U7C U47G G68U the value was ≤ 0.5.
Turning to U7C U26C C31G U35C C46A C66A, the yeast fitness was ≤ 0.5.
For U7C A14G G17A the value was 0.531; for U7C C30U C34A, ≤ 0.5; for U7C C62A, 0.786.
With U7C C22A C31U A57C G58A A69G, the yeast fitness is ≤ 0.5.
On to U7C A20C A69C, for which the yeast fitness stood at 0.615.
For U7C U26G A57U C66U the value was ≤ 0.5.
As for U7C G44A C46U A69C, the figure is 0.698; as for U7C G58A G67A, 0.62; as for U7C G67C, 0.951.
As for U7C G67A A69C, the figure is 0.534.
For the variant U7C C49U U54C, the yeast fitness is 0.508.
For U7C G17C U19C C24G G48C G51C U53C A57U C66U the value was 0.575; for U7C G12C, 0.914.
In the case of U7C U16G G17A C49U U59C C62A, the yeast fitness is ≤ 0.5.
For U7G A14G C22U G23A G38A C55A the value was ≤ 0.5; for U7C C31U U47C, ≤ 0.5.
As for U7C G18A C31A U59A, the figure is ≤ 0.5; as for U7C G18A G50A U64A, ≤ 0.5.
As for U7C C24A G67A, the yeast fitness is ≤ 0.5.
As for U7C C30U C34A A57U C66A, the figure is 0.555; as for U7C C29A U32C C60A, ≤ 0.5.
Regarding U7C G67A A70U, the yeast fitness is ≤ 0.5.
For U7C C27U A36C G56C G68A A70U the value was ≤ 0.5; for U7C C29G U47C U53G, ≤ 0.5; for U7C C29G G44C C60U, ≤ 0.5.
For the variant U7C C34A, the yeast fitness came to 0.764.
As for U7C C61U U64A A69G, the figure is 0.535.
